pIC50: −log10 of the molar value.

For data set [1], the system named is Mus musculus. The experiment in a line: Antiinflammatory activity in mouse assessed as inhibition of phorbol ester-induced ear edema at 1 mg/ear. The format is functional.
Data set [2] deals with Mus musculus. Kind of data set: Antiinflammatory activity in mouse assessed as inhibition of phorbol ester-induced ear edema at 3 mg/ear. It counts as functional.
Data set [3] in a line: Inhibition of PDE4.
The nature of data set [4]: Chemical stability in phosphate buffer of pH 7.4 assessed as change in ester. It counts as physicochemical. To be noted: read-out: Activity. The gist of the method:
(§1)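 Compounds at 5 µM final in female CD-1 mouse plasma (K2EDTA) or PBS pH 7.4, 37 °C with mild shaking for 1 h. A time-0 plate was held on ice. Reactions were quenched with internal standard in acetonitrile or methanol, then centrifuged, and the supernatant was analysed by LC/MS/MS for loss of ester and appearance of the corresponding acid. Triplicates, values are means.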

Data set [5] relates to Plasma. The experiment in a line: Metabolic stability in CD1 mouse plasma assessed as change in ester. The format is ADME, cell-free. The gist of the method:
as §1

The subject of data set [6] is Plasma. The experiment in a line: Metabolic stability in CD1 mouse plasma assessed as change in formation of acid. It counts as ADME, cell-free. The gist of the method:
as §1

The nature of data set [7]: Chemical stability in phosphate buffer of pH 7.4 assessed as formation of acid. It counts as physicochemical. The gist of the method:
as §1

Data set [8] is described as follows: Inhibition of PDE4 at 10 uM.
In data set [9] the test system is THP-1. The experiment in a line: Antiinflammatory activity in human THP1 cells assessed as inhibition of TNFalpha release. The format is functional, cell-based.
Data set [10] deals with THP-1. Kind of data set: Antiinflammatory activity in human THP1 cells assessed as inhibition of IL2 release. The format is functional, cell-based.
Data set [11] deals with THP-1. Kind of data set: Antiinflammatory activity in human THP1 cells assessed as inhibition of IFN-gamma release. The format is functional, cell-based.
Data set [12] relates to THP-1. Kind of data set: Antiinflammatory activity in human THP1 cells assessed as inhibition of IL5 release. The format is functional, cell-based.
Data set [13] has as its system THP-1. The experiment in a line: Antiinflammatory activity in human THP1 cells assessed as inhibition of IL10 release. The format is functional, cell-based.
Data set [14] can be described thus: Half life in CD1 mouse at 25 mg/kg, iv. To be noted: in vivo. It counts as ADME, organism-based. Also on record: dose 25 mg/kg, route intravenous. The gist of the method: (§2)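 A single 25 mg/kg iv dose in 1-methyl-2-pyrrolidone/propylene glycol/PEG-400 (10:40:50, v/v/v) was given to non-fasted CD-1 mice, n = 3. Plasma ester and acid were measured over 6 h. Non-compartmental analysis gave the PK parameters, and iv bioavailability was taken as 100%.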

Data set [15] is described as follows: Tmax in CD1 mouse at 100 mg/kg, sc. The format is ADME, organism-based. More on the design: dose 100 mg/kg, route subcutaneous. To be noted: in vivo. The gist of the method: (§3)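 Non-fasted CD-1 mice (n = 3 per group) received a single 100 mg/kg dose sc or po as a suspension in 1% carboxymethylcellulose. Plasma ester and its acid metabolite were followed over 6 h. Parameters came from a non-compartmental model, with bioavailability referenced to iv set at 100%.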

Data set [16] can be described thus: Tmax in CD1 mouse at 100 mg/kg, po. More on the design: dose 100 mg/kg, route oral. To be noted: in vivo. The format is ADME, organism-based. The gist of the method: as §3
Data set [17] is described as follows: Cmax in CD1 mouse at 100 mg/kg, sc. The format is ADME, organism-based. More on the design: dose 100 mg/kg, route subcutaneous. To be noted: in vivo. The gist of the method:
as §3

Data set [18] can be described thus: Cmax in CD1 mouse at 100 mg/kg, po. It counts as ADME, organism-based. More on the design: dose 100 mg/kg, route oral. To be noted: in vivo. The gist of the method: as §3
The nature of data set [19]: Cmax in CD1 mouse at 25 mg/kg, iv. The format is ADME, organism-based. Also on record: dose 25 mg/kg, route intravenous. To be noted: in vivo. The gist of the method:
as §2

Data set [20] can be described thus: AUC in CD1 mouse at 100 mg/kg, sc. To be noted: plasma. It counts as ADME, organism-based. Also on record: dose 100 mg/kg, route subcutaneous. The gist of the method: as §3
The nature of data set [21]: AUC in CD1 mouse at 100 mg/kg, po. The format is ADME, organism-based. More on the design: dose 100 mg/kg, route oral. To be noted: plasma. The gist of the method: as §3
Data set [22] can be described thus: Bioavailability in CD1 mouse at 100 mg/kg, sc. The format is ADME, organism-based. To be noted: in vivo. The gist of the method: as §3
The nature of data set [23]: Oral bioavailability in CD1 mouse at 100 mg/kg. The format is ADME, organism-based. To be noted: in vivo. The gist of the method: as §3
Data set [24] concerns Mus musculus. The experiment in a line: Bioavailability in CD1 mouse at 25 mg/kg, iv. The format is ADME, organism-based. To be noted: in vivo. The gist of the method: as §2

As for `C[C@@H]1C[C@H]2[C@@H]3CCC4=CC(=O)C=C[C@]4(C)[C@@]3(F)[C@@H](O)C[C@]2(C)[C@@]1(O)C(=O)CO` [DEXAMETHASONE], the “inhibition (INH)” value in data set [1] is on record as 68%.

In the case of `COc1ccc(C2CNC(=O)C2)cc1OC1CCCC1` (stereo not drawn) [ROLIPRAM], the “inhibition (INH)” value came out at 6% in data set [1] and 53% in [2].

In general, pIC50 refers to −log10 of the IC50, conventionally taken in molar units. For `N#Cc1ccc(Oc2ccc3c(c2)COB3O)nc1`, in data set [3], the negative logarithm of the IC50 (pIC50) is 6.74.

For `COC(=O)c1ccc(Oc2ccc3c(c2)COB3O)cc1`, the negative logarithm of the IC50 (pIC50) in data set [3] was 6.54. Besides, in data set [4], the percent change in ester was -8.9%. For the same compound, the Activity is reported as -43.6% in [5] and 29.4% in data set [6].

As for `COC(=O)c1ccc(Oc2ccc3c(c2)COB3O)nc1`, the pIC50 in [3] is 7.08. In addition, the percent change in ester in data set [4] is -9.8%. In addition, the values for the Activity in [7], in data set [5] and in [6] were 0.4%, -42.4% and 31.6%, respectively.

On to `CCCOC(=O)c1ccc(Oc2ccc3c(c2)COB3O)cc1`, for which the negative-log IC50 (pIC50) in [3] was 6.12. The percent change in ester in data set [4] is -8.8%. For the same compound, the Activity in data set [5] was -94.9%; in data set [6], 58.8%.

`CCCCOC(=O)c1ccc(Oc2ccc3c(c2)COB3O)nc1` showed a negative-log IC50 (pIC50) in data set [3] of 7.02. Further, in data set [4], the percent change in ester is -8.9%. Moreover, the Activity in data set [7] is given as 0.4%; in data set [5], -98%; in data set [6], 76.6%.

Broadly, the inhibition is the relative decrease from the control value, in per cent. Low values mean little suppression, high ones strong suppression. Turning to `O=C(O)c1ccc(Oc2ccc3c(c2)COB3O)nc1`, the inhibition in data set [8] is 5%. In addition, the negative-log IC50 (pIC50) in [9], in data set [10], in [11], in data set [12] and in data set [13] was below 5.00 each time.

As to `CC(C)OC(=O)c1ccc(Oc2ccc3c(c2)COB3O)nc1`, the pIC50 in [3] was 6.95. Moreover, in data set [4], the percent change in ester was determined as 2.4%. For the same compound, the Activity in data set [7] is 1.4%; in data set [5] it was -60.5%; in data set [6], 36.4%.

For the compound `CCOC(=O)c1ccc(Oc2ccc3c(c2)COB3O)cc1`, the pIC50 in [3] is 6.66. For the same compound, the percent change in ester in data set [4] is -3.2%. The Activity was -76.2% in data set [5] and 53.6% in data set [6].

As usually defined, the half-life is the time needed for the level to fall by half in the phase considered. High values mean slow decline, low ones rapid decline. For orientation: Tmax means the time from dosing to the highest level. For orientation: Cmax means the maximum level reached in the sampled fluid or tissue. Usually AUC stands for concentration integrated over time. The low end stands for low exposure, the high end for high exposure. As usually defined, the bioavailability is the share of a dose that reaches the circulation, judged against a reference dose that is usually intravenous. A high value points to much systemic uptake. As for `CCOC(=O)c1ccc(Oc2ccc3c(c2)COB3O)nc1`, the pIC50 in data set [3] is 7.33; in data set [9], 6.70; in data set [10] it was 7.00; in data set [11], 7.00; in [12] it was 6.70; in [13] it was 6.34. The compound further showed a half-life in data set [14] of 61.8 min. The time of peak concentration (Tmax) in data set [15] came to 30 min; in data set [16] it was 15 min. The Cmax in data set [17] came out at 12700 ng/mL; in data set [18] it was 4390 ng/mL; in [19], 12500 ng/mL. Besides, the exposure (AUC) turned out to be 14500 ng·h/mL in data set [20] and 1660 ng·h/mL in [21]. Also, the bioavailability in [22] is 97.8%; in data set [23] it was 10.8%. The compound also registered a F in data set [24] of 100%. Moreover, the percent change in ester in [4] was -2.4%. In addition, the Activity in [5] is -72.5%. Moreover, in [1], the “inhibition (INH)” value is recorded as 59%.

Consider `N#Cc1ccc(Oc2ccc3c(c2)COB3O)cc1` [CRISABOROLE], for which the negative-log IC50 (pIC50) in data set [3] is 6.31.

Consider `O=C(O)c1ccc(Oc2ccc3c(c2)COB3O)cc1`, for which the negative logarithm of the IC50 (pIC50) in data set [3] was 5.19.

The compound `CCCOC(=O)c1ccc(Oc2ccc3c(c2)COB3O)nc1` had a negative logarithm of the IC50 (pIC50) in [3] of 6.89. Further, in [4], the percent change in ester is -13.6%. In addition, the figures for the Activity in [7], in [5] and in data set [6] were 0.5%, -92.5% and 79.8%, respectively.

For the compound `CC(C)OC(=O)c1ccc(Oc2ccc3c(c2)COB3O)cc1`, the negative logarithm of the IC50 (pIC50) in [3] was 6.89. The percent change in ester in data set [4] is -10.6%. Besides, the Activity in [5] is -58.9%; in data set [6], 27.6%.
